Publication PMC6605684 (The Journal of General Physiology, 2019)
“Also recorded” adds a separate entry of the source.

Legend:
F304Y-mCFTR = F304Y-mCFTR (Mus musculus, UniProt P26361, F304Y); assay: Inside-out patch-clamp of CFTR currents in transfected CHO cells; format: cell-based
Method in brief: (§1)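 CFTR construct and GFP plasmid cotransfected into CHO cells, held at 27°C for 2–6 d. Inside-out patches at room temperature, −30 mV, NMDG-Cl solutions at pH 7.4. Channels preactivated with 25 IU PKA plus 2 mM MgATP, then test compound (max 40 µM) applied in 2 mM ATP. ATP-subtracted steady-state currents normalized to the 3 µM response in the same patch. Hill fit with base 0 and maximum 1; EC50 ± SD of fit; 3–7 patches per point.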

F236A-CFTR = F236A-CFTR (Homo sapiens, UniProt P13569, F236A); assay: as above; format: cell-based; details: 200 nM VX-770, mean
Chain of F236A-CFTR (P13569 whole entry F236A): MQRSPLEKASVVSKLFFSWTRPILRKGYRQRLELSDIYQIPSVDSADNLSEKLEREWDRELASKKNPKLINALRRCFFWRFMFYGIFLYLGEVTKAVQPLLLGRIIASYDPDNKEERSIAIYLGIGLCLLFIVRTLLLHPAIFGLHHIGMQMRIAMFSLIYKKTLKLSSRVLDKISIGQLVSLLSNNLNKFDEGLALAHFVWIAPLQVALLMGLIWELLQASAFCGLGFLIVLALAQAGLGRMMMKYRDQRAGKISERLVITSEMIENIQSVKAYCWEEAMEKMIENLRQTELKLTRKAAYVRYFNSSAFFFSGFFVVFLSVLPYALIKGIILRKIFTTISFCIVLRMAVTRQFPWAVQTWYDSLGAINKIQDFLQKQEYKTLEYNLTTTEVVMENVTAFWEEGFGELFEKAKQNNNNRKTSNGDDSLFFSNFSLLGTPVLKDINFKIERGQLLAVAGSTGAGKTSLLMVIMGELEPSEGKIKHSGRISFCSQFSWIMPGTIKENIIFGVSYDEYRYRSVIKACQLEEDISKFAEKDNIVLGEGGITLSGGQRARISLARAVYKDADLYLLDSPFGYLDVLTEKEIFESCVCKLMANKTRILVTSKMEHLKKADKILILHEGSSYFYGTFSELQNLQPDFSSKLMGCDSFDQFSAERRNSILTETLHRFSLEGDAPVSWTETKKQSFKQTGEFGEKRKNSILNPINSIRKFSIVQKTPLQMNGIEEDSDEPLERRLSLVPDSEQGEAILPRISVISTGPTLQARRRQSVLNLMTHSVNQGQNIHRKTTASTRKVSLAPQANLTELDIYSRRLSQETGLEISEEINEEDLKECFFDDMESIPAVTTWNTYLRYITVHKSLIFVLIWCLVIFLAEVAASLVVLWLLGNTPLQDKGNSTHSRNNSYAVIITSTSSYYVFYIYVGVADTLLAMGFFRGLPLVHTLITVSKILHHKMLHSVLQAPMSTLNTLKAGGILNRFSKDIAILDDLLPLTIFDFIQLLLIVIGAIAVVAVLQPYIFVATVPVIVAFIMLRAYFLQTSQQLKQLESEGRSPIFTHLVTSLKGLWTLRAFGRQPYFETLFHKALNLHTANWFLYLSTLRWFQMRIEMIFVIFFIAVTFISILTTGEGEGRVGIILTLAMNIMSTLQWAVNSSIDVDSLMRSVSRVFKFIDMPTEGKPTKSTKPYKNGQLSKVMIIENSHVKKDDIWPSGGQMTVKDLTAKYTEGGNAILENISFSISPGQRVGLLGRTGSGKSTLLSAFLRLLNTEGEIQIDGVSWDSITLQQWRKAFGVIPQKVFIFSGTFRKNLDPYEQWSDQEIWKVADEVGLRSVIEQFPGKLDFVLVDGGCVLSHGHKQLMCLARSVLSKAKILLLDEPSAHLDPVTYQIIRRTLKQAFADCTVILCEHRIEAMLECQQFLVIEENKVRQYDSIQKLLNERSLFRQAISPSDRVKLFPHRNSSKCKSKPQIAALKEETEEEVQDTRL
Method in brief: as §1

S1141K/G551D-CFTR = S1141K/G551D-CFTR (Homo sapiens, UniProt P13569, G551D/S1141K); assay: as above; format: cell-based; details: mean
Chain of S1141K/G551D-CFTR (P13569 whole entry G551D/S1141K): as the sequence (P13569 whole entry F236A) above, with A236F, G551D, S1141K counted along it
Method in brief: as §1

S182A-CFTR = S182A-CFTR (Homo sapiens, UniProt P13569, S182A); assay: as above; format: cell-based; details: 200 nM VX-770, mean
Chain of S182A-CFTR (P13569 whole entry S182A): as the sequence (P13569 whole entry F236A) above, with S182A, A236F counted along it
Method in brief: as §1

D924N-CFTR = D924N-CFTR (Homo sapiens, UniProt P13569, D924N); assay: as above; format: cell-based; details: 200 nM VX-770, 2 mM ATP, mean
Chain of D924N-CFTR (P13569 whole entry D924N): as the sequence (P13569 whole entry F236A) above, with A236F, D924N counted along it
Method in brief: as §1

N1138L/G551D-CFTR = N1138L/G551D-CFTR (Homo sapiens, UniProt P13569, G551D/N1138L); assay: as above; format: cell-based; details: mean
Chain of N1138L/G551D-CFTR (P13569 whole entry G551D/N1138L): as the sequence (P13569 whole entry F236A) above, with A236F, G551D, N1138L counted along it
Method in brief: as §1

G551D-CFTR = G551D-CFTR (Homo sapiens, UniProt P13569, G551D); assay: as above; format: cell-based
Chain of G551D-CFTR (P13569 whole entry G551D): as the sequence (P13569 whole entry F236A) above, with A236F, G551D counted along it
Method in brief: as §1

WT-CFTR [1] = target: T1, WT-CFTR (Homo sapiens, UniProt P13569); assay: as above; format: cell-based; details: mean
T1 sequence (P13569 whole entry): as the sequence (P13569 whole entry F236A) above, with A236F counted along it
Method in brief: as §1

S263A-CFTR = S263A-CFTR (Homo sapiens, UniProt P13569, S263A); assay: as above; format: cell-based; details: 200 nM VX-770, mean
Chain of S263A-CFTR (P13569 whole entry S263A): as the sequence (P13569 whole entry F236A) above, with A236F, S263A counted along it
Method in brief: as §1

WT-mCFTR = WT-mCFTR (Mus musculus, UniProt P26361); assay: Inside-out patch-clamp of CFTR currents in transfected CHO cells; format: cell-based; details: 200 nM VX-770, 2 mM ATP
Chain of WT-mCFTR (P26361 whole entry): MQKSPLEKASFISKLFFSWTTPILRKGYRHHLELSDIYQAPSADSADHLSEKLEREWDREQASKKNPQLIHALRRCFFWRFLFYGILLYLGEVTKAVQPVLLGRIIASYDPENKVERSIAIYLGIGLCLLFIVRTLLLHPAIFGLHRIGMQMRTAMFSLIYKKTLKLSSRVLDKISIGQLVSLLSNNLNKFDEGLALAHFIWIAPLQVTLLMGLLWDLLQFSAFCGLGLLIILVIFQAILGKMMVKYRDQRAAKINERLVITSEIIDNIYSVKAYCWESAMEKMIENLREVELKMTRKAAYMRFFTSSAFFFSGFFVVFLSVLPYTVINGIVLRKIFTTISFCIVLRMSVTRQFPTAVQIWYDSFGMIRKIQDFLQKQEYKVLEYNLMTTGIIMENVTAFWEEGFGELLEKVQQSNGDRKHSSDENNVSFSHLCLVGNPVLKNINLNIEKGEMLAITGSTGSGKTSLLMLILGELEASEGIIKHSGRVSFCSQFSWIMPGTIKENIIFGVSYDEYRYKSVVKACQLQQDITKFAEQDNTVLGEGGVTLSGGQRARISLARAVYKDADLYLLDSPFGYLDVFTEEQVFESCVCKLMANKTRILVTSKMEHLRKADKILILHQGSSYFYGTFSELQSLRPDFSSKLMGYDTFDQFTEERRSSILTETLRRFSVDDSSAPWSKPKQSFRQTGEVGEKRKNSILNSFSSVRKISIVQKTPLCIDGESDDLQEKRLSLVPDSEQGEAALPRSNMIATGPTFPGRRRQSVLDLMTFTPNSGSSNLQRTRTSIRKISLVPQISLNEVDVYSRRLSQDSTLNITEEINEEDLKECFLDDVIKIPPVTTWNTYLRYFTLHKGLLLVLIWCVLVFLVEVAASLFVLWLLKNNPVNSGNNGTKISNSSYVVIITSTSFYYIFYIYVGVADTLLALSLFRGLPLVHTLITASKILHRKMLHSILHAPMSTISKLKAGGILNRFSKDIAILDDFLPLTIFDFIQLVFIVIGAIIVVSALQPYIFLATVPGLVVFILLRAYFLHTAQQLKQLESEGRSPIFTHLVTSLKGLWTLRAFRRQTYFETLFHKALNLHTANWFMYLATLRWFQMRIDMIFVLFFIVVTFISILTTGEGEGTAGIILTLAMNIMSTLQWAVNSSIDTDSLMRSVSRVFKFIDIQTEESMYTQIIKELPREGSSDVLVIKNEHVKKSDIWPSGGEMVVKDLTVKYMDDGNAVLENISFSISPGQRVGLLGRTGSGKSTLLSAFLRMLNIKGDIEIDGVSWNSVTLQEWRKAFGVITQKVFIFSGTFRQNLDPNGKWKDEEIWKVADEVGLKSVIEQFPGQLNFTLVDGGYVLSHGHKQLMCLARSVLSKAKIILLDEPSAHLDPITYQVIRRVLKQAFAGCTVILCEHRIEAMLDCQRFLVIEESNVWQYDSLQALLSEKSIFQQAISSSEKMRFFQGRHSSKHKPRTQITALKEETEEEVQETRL
Method in brief: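 Mouse CFTR expressed in CHO cells; inside-out patches. Phosphorylated channels opened by 2 mM ATP before the potentiator was applied (one potentiator at 200 nM). 5 µM CFTRinh-172 added at the end of each recording for baseline.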

F229A-CFTR = F229A-CFTR (Homo sapiens, UniProt P13569, F229A); assay: Inside-out patch-clamp of CFTR currents in transfected CHO cells; format: cell-based; details: 200 nM VX-770, mean
Chain of F229A-CFTR (P13569 whole entry F229A): as the sequence (P13569 whole entry F236A) above, with F229A, A236F counted along it
Method in brief: as §1

WT-CFTR [2] = target: T1, WT-CFTR; details: ref Jih and Hwang, 2013; cited from earlier work
Y304A-CFTR = Y304A-CFTR (Homo sapiens, UniProt P13569, Y304A); assay: Inside-out patch-clamp of CFTR currents in transfected CHO cells; format: cell-based; details: 200 nM VX-770, mean
Chain of Y304A-CFTR (P13569 whole entry Y304A, the tested form may be a part): as the sequence (P13569 whole entry F236A) above, with A236F, Y304A counted along it
Method in brief: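 Relaxation assay: PKA-preactivated channels in 2 mM ATP at −30 mV exposed to test compound through a fast three-barrel perfusion system (dead time ∼30 ms). Current decay after sudden removal of 3 µM compound fitted with a single exponential to give relaxation time constant τ.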

F312A-CFTR = F312A-CFTR (Homo sapiens, UniProt P13569, F312A); assay: Inside-out patch-clamp of CFTR currents in transfected CHO cells; format: cell-based; details: 200 nM VX-770, 30 µM ATP, mean
Chain of F312A-CFTR (P13569 whole entry F312A): as the sequence (P13569 whole entry F236A) above, with A236F, F312A counted along it

Chain of F304Y-mCFTR (P26361 whole entry F304Y): as the sequence (P26361 whole entry) above, with F304Y counted along it

CC(C)(C)c1cc(C(C)(C)C)c(NC(=O)c2c[nH]c3ccccc3c2=O)cc1O [VX-770, N-(2,4-di-tert-butyl-5-hydroxyphenyl)-4-oxo-1,4-dihydroquinoline-3-carboxamide]
Potentiation of currents by VX-770 (F304Y-mCFTR): restores the potentiating effects; also recorded: Restoring the effect | τoff (VX-770) (F236A-CFTR): 173 ± 45 s | τon (VX-770) (F236A-CFTR): 19 ± 8 s | τoff (VX-770) (S1141K/G551D-CFTR): 221 ± 50 s | τon (VX-770) (S1141K/G551D-CFTR): 14 ± 6 s | τoff (VX-770) (S182A-CFTR): 343 ± 96 s | τon (VX-770) (S182A-CFTR): 8.2 ± 1.5 s | τoff (VX-770) (D924N-CFTR): 115 ± 7 s | τon (VX-770) (D924N-CFTR): 78 ± 18 s | τoff (VX-770) (N1138L/G551D-CFTR): 268 ± 25 s | τon (VX-770) (N1138L/G551D-CFTR): 18 ± 5 s | τoff (VX-770) (G551D-CFTR; current decay on removal of VX-770, mean): 68 ± 14 s | τon (VX-770) (G551D-CFTR; current rise on application of VX-770, mean): 5.9 ± 2.4 s | τoff (VX-770) (WT-CFTR [1]; current decay on removal of 200 nM VX-770, 2 mM ATP): 361 ± 39 s | τon (VX-770) (WT-CFTR [1]; current rise on application of 200 nM VX-770, 2 mM ATP): 6.7 ± 1.2 s | τoff (VX-770) (S263A-CFTR): 288 ± 68 s | τon (VX-770) (S263A-CFTR): 6.1 ± 1.5 s | Potentiation of currents by VX-770 (WT-mCFTR): fails to potentiate | τoff (VX-770) (F229A-CFTR): 338 ± 49 s | τon (VX-770) (F229A-CFTR): 6.2 ± 1.3 s | Saturating concentration for VX-770 (WT-CFTR [2]): 200 nM | τoff (VX-770) (Y304A-CFTR): 18 ± 6 s | τon (VX-770) (Y304A-CFTR): 49 ± 11 s | τoff (VX-770) (F312A-CFTR): 38 ± 5 s | τon (VX-770) (F312A-CFTR): 15 ± 1 s
